According to ChEMBL document CHEMBL1649165, “Activity profile in vitro of micafungin against Spanish clinical isolates of common and emerging species of yeasts and molds” (2009):
≈ marks a conversion by molar mass, not a printed value.

Columns and labels:
Format in all cases: functional
Candida albicans = experiment: Antimicrobial activity against Candida albicans by broth microdilution method
Procedure, shortened: (§1)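 Clinical isolates from human patients, tested by broth microdilution using the AFST-EUCAST reference procedure for fermentative yeasts. The MIC was read per that reference method.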

Candida tropicalis = experiment: Antimicrobial activity against Candida tropicalis by broth microdilution method; procedure, shortened: as §1
Nakaseomyces glabratus = experiment: Antimicrobial activity against Candida glabrata by broth microdilution method; procedure, shortened: as §1
Kluyveromyces marxianus = experiment: Antimicrobial activity against Candida kefyr by broth microdilution method; procedure, shortened: as §1
Wickerhamomyces anomalus = experiment: Antimicrobial activity against Candida pelliculosa by broth microdilution method; details: Hansenula anomala; procedure, shortened: as §1
Pichia norvegensis = experiment: Antimicrobial activity against Candida norvegensis by broth microdilution method; procedure, shortened: as §1
[Candida] intermedia = Antimicrobial activity against Candida intermedia by broth microdilution method; details: Sungouiella intermedia; procedure, shortened: as §1
Candida metapsilosis = experiment: Antimicrobial activity against Candida metapsilosis by broth microdilution method; details: Lodderomyces metapsilosis; procedure, shortened: as §1
[Candida] zeylanoides = Antimicrobial activity against Candida zeylanoides by broth microdilution method; details: Dujonia zeylanoides; procedure, shortened: as §1
Saccharomyces cerevisiae = experiment: Antimicrobial activity against Saccharomyces cerevisiae by broth microdilution method
Yarrowia lipolytica = experiment: Antimicrobial activity against Yarrowia lipolytica by broth microdilution method
Rhodotorula mucilaginosa = experiment: Antimicrobial activity against Rhodotorula mucilaginosa by broth microdilution method
Procedure, shortened: (§2)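 Nonfermentative yeast clinical isolates (Rhodotorula, Trichosporon) tested by broth microdilution. The EUCAST yeast recommendations were followed strictly, with one minor modification to improve growth. MIC was read as the endpoint.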

Trichosporon dermatis = experiment: Antimicrobial activity against Trichosporon dermatis by broth microdilution method; details: Cutaneotrichosporon dermatis; procedure, shortened: as §2
Rhodotorula glutinis = experiment: Antimicrobial activity against Rhodotorula glutinis by broth microdilution method; procedure, shortened: as §2
Trichosporon domesticum = experiment: Antimicrobial activity against Trichosporon mycotoxinivorans by broth microdilution method; details: Apiotrichum domesticum
Procedure, shortened: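 Spanish human clinical isolates were tested as nonfermentative yeasts by broth microdilution. The method strictly followed the EUCAST recommendations, with a minor modification to improve growth, and the read-out was the MIC.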

Trichosporon = experiment: Antimicrobial activity against Trichosporon spp. by broth microdilution method; procedure, shortened: as §2
Aspergillus terreus = experiment: Antimicrobial activity against Aspergillus terreus by broth microdilution method
Procedure, shortened: (§3)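 Clinical mould isolates, tested by broth microdilution using the AFST-EUCAST reference method for filamentous fungi. For echinocandins, the endpoint was the minimum effective concentration: the lowest drug concentration giving aberrant hyphal growth, read with an inverted microscope.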

Aspergillus flavus = experiment: Antimicrobial activity against Aspergillus flavus by broth microdilution method; procedure, shortened: as §3
Aspergillus niger = experiment: Antimicrobial activity against Aspergillus niger by broth microdilution method; procedure, shortened: as §3
Aspergillus nidulans = experiment: Antimicrobial activity against Aspergillus nidulans by broth microdilution method; procedure, shortened: as §3
Aspergillus sydowii = experiment: Antimicrobial activity against Aspergillus sydowii by broth microdilution method; procedure, shortened: as §3
Aspergillus versicolor = experiment: Antimicrobial activity against Aspergillus versicolor by broth microdilution method; procedure, shortened: as §3
Aspergillus ochraceus = experiment: Antimicrobial activity against Aspergillus ochraceus by broth microdilution method; procedure, shortened: as §3
Fennellia nivea = experiment: Antimicrobial activity against Aspergillus niveus by broth microdilution method; procedure, shortened: as §3
Aspergillus glaucus = experiment: Antimicrobial activity against Aspergillus glaucus by broth microdilution method; procedure, shortened: as §3
Penicillium = experiment: Antimicrobial activity against Penicillium spp. by broth microdilution method
Procedure, shortened: (§4)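 Filamentous fungus clinical isolates tested by the AFST-EUCAST reference broth microdilution method for moulds. For echinocandins, the endpoint was the minimum effective concentration: the lowest drug concentration giving aberrant hyphal growth, read with an inverted microscope.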

Fusarium proliferatum = experiment: Antimicrobial activity against Fusarium proliferatum by broth microdilution method; procedure, shortened: as §3
Fusarium oxysporum = experiment: Antimicrobial activity against Fusarium oxysporum by broth microdilution method; procedure, shortened: as §3
Fusarium verticillioides = experiment: Antimicrobial activity against Fusarium verticillioides by broth microdilution method; procedure, shortened: as §4
Paecilomyces lilacinus = experiment: Antimicrobial activity against Paecilomyces lilacinus by broth microdilution method; details: Purpureocillium lilacinum; procedure, shortened: as §4
[1] = system: Scopulariopsis brevicaulis; experiment: Antimicrobial activity against Scopulariopsis brevicaulis by broth microdilution method; procedure, shortened: as §4
Trichoderma = experiment: Antimicrobial activity against Trichoderma spp. by broth microdilution method; procedure, shortened: as §4
Phialemonium curvatum = experiment: Antimicrobial activity against Phialemonium curvatum by broth microdilution method; details: Thyridium curvatum; procedure, shortened: as §4
Scedosporium apiospermum = experiment: Antimicrobial activity against Scedosporium apiospermum by broth microdilution method; procedure, shortened: as §4
Alternaria alternata = experiment: Antimicrobial activity against Alternaria alternata by broth microdilution method; procedure, shortened: as §3
Lewia infectoria = experiment: Antimicrobial activity against Alternaria infectoria by broth microdilution method; procedure, shortened: as §3
Exophiala dermatitidis = experiment: Antimicrobial activity against Exophiala dermatitidis by broth microdilution method
Aureobasidium pullulans = experiment: Antimicrobial activity against Aureobasidium pullulans by broth microdilution method
Hortaea werneckii = experiment: Antimicrobial activity against Hortaea werneckii by broth microdilution method
Lecythophora hoffmannii = experiment: Antimicrobial activity against Lecythophora hoffmannii by broth microdilution method; details: Coniochaeta hoffmannii; procedure, shortened: as §4
Mucor = experiment: Antimicrobial activity against Mucor spp.by broth microdilution method; procedure, shortened: as §4
[2] = Antimicrobial activity against Rhizopus microsporus by broth microdilution method; procedure, shortened: as §4
Rhizomucor = experiment: Antimicrobial activity against Rhizomucor spp.by broth microdilution method; procedure, shortened: as §4
Saksenaea vasiformis = experiment: Antimicrobial activity against Saksenaea vasiformis by broth microdilution method; procedure, shortened: as §4
Beauveria bassiana = experiment: Antimicrobial activity against Beauveria bassiana by broth microdilution method; procedure, shortened: as §3

Q: What does the source list for `CC[C@H](C)C[C@H](C)CCCCCCCCC(=O)N[C@H]1C[C@@H](O)[C@@H](NCCN)NC(=O)[C@@H]2[C@@H](O)CCN2C(=O)[C@H]([C@H](O)CCN)NC(=O)[C@H]([C@H](O)[C@@H](O)c2ccc(O)cc2)NC(=O)[C@@H]2C[C@@H](O)CN2C(=O)[C@H]([C@@H](C)O)NC1=O` [CASPOFUNGIN]?
A: MIC50 (Candida albicans): 0.06 µg/mL (≈ 0.0549 µM); MIC90 (Candida albicans): 0.12 µg/mL (≈ 0.11 µM); MIC50 (Candida tropicalis): 0.12 µg/mL (≈ 0.11 µM); MIC90 (Candida tropicalis): 0.25 µg/mL (≈ 0.229 µM); MIC50 (Nakaseomyces glabratus): 0.12 µg/mL (≈ 0.11 µM); MIC90 (Nakaseomyces glabratus): 0.25 µg/mL (≈ 0.229 µM); MIC50 (Kluyveromyces marxianus): 0.06 µg/mL (≈ 0.0549 µM); MIC90 (Kluyveromyces marxianus): 0.12 µg/mL (≈ 0.11 µM); MIC50 (Wickerhamomyces anomalus): 0.06 µg/mL (≈ 0.0549 µM); MIC90 (Wickerhamomyces anomalus): 0.5 µg/mL (≈ 0.457 µM); MIC50 (Pichia norvegensis): 0.06 µg/mL (≈ 0.0549 µM); MIC90 (Pichia norvegensis): 0.5 µg/mL (≈ 0.457 µM); MIC50 ([Candida] intermedia): 0.06 µg/mL (≈ 0.0549 µM); MIC90 ([Candida] intermedia): 0.5 µg/mL (≈ 0.457 µM); MIC50 (Candida metapsilosis): 0.06 µg/mL (≈ 0.0549 µM); MIC90 (Candida metapsilosis): 0.5 µg/mL (≈ 0.457 µM); MIC50 ([Candida] zeylanoides): 0.06 µg/mL (≈ 0.0549 µM); MIC90 ([Candida] zeylanoides): 0.5 µg/mL (≈ 0.457 µM); MIC50 (Saccharomyces cerevisiae): 0.5 µg/mL (≈ 0.457 µM); MIC90 (Saccharomyces cerevisiae): 1 µg/mL (≈ 0.915 µM); MIC50 (Yarrowia lipolytica): 0.5 µg/mL (≈ 0.457 µM); MIC90 (Yarrowia lipolytica): 1 µg/mL (≈ 0.915 µM); MIC50 (Rhodotorula mucilaginosa): > 16 µg/mL; MIC90 (Rhodotorula mucilaginosa): > 16 µg/mL; MIC50 (Trichosporon dermatis): > 16 µg/mL; MIC90 (Trichosporon dermatis): > 16 µg/mL; MIC50 (Rhodotorula glutinis): > 16 µg/mL; MIC90 (Rhodotorula glutinis): > 16 µg/mL; MIC50 (Trichosporon domesticum): > 16 µg/mL; MIC90 (Trichosporon domesticum): > 16 µg/mL; MIC50 (Trichosporon): > 16 µg/mL; MIC90 (Trichosporon): > 16 µg/mL; MIC50 (Aspergillus terreus): 1 µg/mL (≈ 0.915 µM); MIC90 (Aspergillus terreus): 2 µg/mL (≈ 1.83 µM); MIC50 (Aspergillus flavus): > 16 µg/mL; MIC90 (Aspergillus flavus): > 16 µg/mL; MIC50 (Aspergillus niger): 0.25 µg/mL (≈ 0.229 µM); MIC90 (Aspergillus niger): 0.5 µg/mL (≈ 0.457 µM); MIC50 (Aspergillus nidulans): 0.5 µg/mL (≈ 0.457 µM); MIC90 (Aspergillus nidulans): > 16 µg/mL; MIC50 (Aspergillus sydowii): 0.25 µg/mL (≈ 0.229 µM); MIC90 (Aspergillus sydowii): 1 µg/mL (≈ 0.915 µM); MIC50 (Aspergillus versicolor): 0.25 µg/mL (≈ 0.229 µM); MIC90 (Aspergillus versicolor): 2 µg/mL (≈ 1.83 µM); MIC50 (Aspergillus ochraceus): 0.12 µg/mL (≈ 0.11 µM); MIC90 (Aspergillus ochraceus): 0.5 µg/mL (≈ 0.457 µM); MIC50 (Fennellia nivea): 0.12 µg/mL (≈ 0.11 µM); MIC90 (Fennellia nivea): 0.5 µg/mL (≈ 0.457 µM); MIC50 (Aspergillus glaucus): 0.12 µg/mL (≈ 0.11 µM); MIC90 (Aspergillus glaucus): 0.5 µg/mL (≈ 0.457 µM); MIC50 (Penicillium): 0.25 µg/mL (≈ 0.229 µM); MIC90 (Penicillium): 8 µg/mL (≈ 7.32 µM); MIC50 (Fusarium proliferatum): > 16 µg/mL; MIC90 (Fusarium proliferatum): > 16 µg/mL; MIC50 (Fusarium oxysporum): > 16 µg/mL; MIC90 (Fusarium oxysporum): > 16 µg/mL; MIC50 (Fusarium verticillioides): > 16 µg/mL; MIC90 (Fusarium verticillioides): > 16 µg/mL; MIC50 (Paecilomyces lilacinus): > 16 µg/mL; MIC90 (Paecilomyces lilacinus): > 16 µg/mL; MIC50 [1]: > 16 µg/mL; MIC90 [1]: > 16 µg/mL; MIC50 (Trichoderma): > 16 µg/mL; MIC90 (Trichoderma): > 16 µg/mL; MIC50 (Phialemonium curvatum): > 16 µg/mL; MIC90 (Phialemonium curvatum): > 16 µg/mL; MIC50 (Scedosporium apiospermum): 2 µg/mL (≈ 1.83 µM); MIC90 (Scedosporium apiospermum): > 16 µg/mL; MIC50 (Alternaria alternata): 4 µg/mL (≈ 3.66 µM); MIC90 (Alternaria alternata): > 16 µg/mL; MIC50 (Lewia infectoria): > 16 µg/mL; MIC90 (Lewia infectoria): > 16 µg/mL; MIC50 (Exophiala dermatitidis): 0.25 µg/mL (≈ 0.229 µM); MIC90 (Exophiala dermatitidis): 1 µg/mL (≈ 0.915 µM); MIC50 (Aureobasidium pullulans): 0.25 µg/mL (≈ 0.229 µM); MIC90 (Aureobasidium pullulans): 1 µg/mL (≈ 0.915 µM); MIC50 (Hortaea werneckii): 0.25 µg/mL (≈ 0.229 µM); MIC90 (Hortaea werneckii): 1 µg/mL (≈ 0.915 µM); MIC50 (Lecythophora hoffmannii): 0.25 µg/mL (≈ 0.229 µM); MIC90 (Lecythophora hoffmannii): 1 µg/mL (≈ 0.915 µM); MIC50 (Mucor): > 16 µg/mL; MIC90 (Mucor): > 16 µg/mL; MIC50 [2]: > 16 µg/mL; MIC90 [2]: > 16 µg/mL; MIC50 (Rhizomucor): > 16 µg/mL; MIC90 (Rhizomucor): > 16 µg/mL; MIC50 (Saksenaea vasiformis): > 16 µg/mL; MIC90 (Saksenaea vasiformis): > 16 µg/mL; MIC50 (Beauveria bassiana): > 16 µg/mL; MIC90 (Beauveria bassiana): > 16 µg/mL
